Experimental data from different studies.
Lines come from different studies, so protocols differ.
Target: Prostaglandin G/H synthase 2 (PTGS2, Homo sapiens, UniProt P35354)
Observed: enzyme activity
Action: inhibitor
One construct used (P35354 18-604): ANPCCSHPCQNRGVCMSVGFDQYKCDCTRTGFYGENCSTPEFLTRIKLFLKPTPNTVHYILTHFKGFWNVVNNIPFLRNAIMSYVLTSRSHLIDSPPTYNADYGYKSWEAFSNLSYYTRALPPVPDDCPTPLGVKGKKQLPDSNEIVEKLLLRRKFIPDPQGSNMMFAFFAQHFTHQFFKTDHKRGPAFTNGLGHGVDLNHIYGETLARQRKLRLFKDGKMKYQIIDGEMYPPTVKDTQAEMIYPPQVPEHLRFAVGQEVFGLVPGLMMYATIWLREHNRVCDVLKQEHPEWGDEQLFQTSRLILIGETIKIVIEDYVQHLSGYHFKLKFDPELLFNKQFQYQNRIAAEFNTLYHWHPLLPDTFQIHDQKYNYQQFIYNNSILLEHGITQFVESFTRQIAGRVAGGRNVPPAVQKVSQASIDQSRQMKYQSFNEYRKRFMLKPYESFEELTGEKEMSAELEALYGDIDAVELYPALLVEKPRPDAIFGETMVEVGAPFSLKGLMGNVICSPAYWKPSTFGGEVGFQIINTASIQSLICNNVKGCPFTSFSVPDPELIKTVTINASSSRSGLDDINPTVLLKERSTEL

SMILES	technique	IC50
CC1=NN(c2cccc(Cl)c2)C(=O)/C1=C\c1cn(-c2nc(N3CCCCC3)nc(N3CCOCC3)n2)c2ccccc12		50 nM
CS(=O)(=O)c1ccc(-c2ncccc2-c2nc3ccccc3s2)cc1	absorbance	860 nM
CC(C)Cc1ccc(-c2nn(-c3ccc(S(C)(=O)=O)cc3)cc2/C=N/N=c2\[nH]c(-c3ccc(Br)cc3)cs2)cc1		3010 nM
O=C(O)c1cc(O)c(O)c(O)c1		8140 nM
O=Cc1cn(-c2nc(N3CCOCC3)nc(N3CCOCC3)n2)c2ccccc12		30 nM
CC(=O)c1ccc(/N=N/c2cc(/C=C/C(=O)O)ccc2O)cc1		> 100000 nM
CS(=O)(=O)c1ccc(-n2cc(/C=N/N=c3\[nH]c(-c4ccc([N+](=O)[O-])cc4)cs3)c(-c3ccc(Br)cc3)n2)cc1		11500 nM
COc1ccc(-c2cc(=O)c3c(O)cc(O[C@@H]4O[C@H](CO)[C@@H](O)[C@H](O)[C@H]4O)cc3o2)cc1O	absorbance	973 nM
Cc1cccc2nc(-c3ccc(S(C)(=O)=O)cc3)c(Nc3ccccc3)n12		70 nM
COc1cc([C@H]2OC[C@H]3[C@@H]2CO[C@@H]3c2cc(OC)c(O)c(OC)c2)cc(OC)c1O	absorbance	2490 nM
O=Cc1cn(-c2nc(N3CCCCC3)nc(N3CCCCC3)n2)c2ccccc12		7000 nM
O=c1oc2c(O)c(O)cc3c(=O)oc4c(O)c(O)cc1c4c23		4620 nM
O=Cc1cn(-c2nc(N3CCCC3)nc(N3CCOCC3)n2)c2ccccc12		2000 nM
O=C(O)c1ccc(O)cc1	absorbance	19500 nM
CS(=O)(=O)c1ccc(-n2cc(C=N/N=c3\[nH]c(-c4ccc(Br)cc4)cs3)c(-c3ccc([N+](=O)[O-])cc3)n2)cc1		27800 nM
Cc1ccc(Nc2c(-c3ccc(S(C)(=O)=O)cc3)nc3c(C)cccn23)cc1		70 nM

SMILES	technique	IC50
O=C1/C(=C\c2cn(-c3nc(N4CCCCC4)nc(N4CCOCC4)n3)c3ccccc23)c2ccccc2N1c1c(Cl)cccc1Cl		1000 nM
NS(=O)(=O)c1ccc(-c2ncccc2-c2nc3ccccc3s2)cc1	absorbance	690 nM
CC1=NN(c2cccc(Cl)c2)C(=O)/C1=C\c1cn(-c2nc(N3CCOCC3)nc(N3CCOCC3)n2)c2ccccc12		20 nM
Cc1ccc(Nc2c(-c3ccc(S(C)(=O)=O)cc3)nc3ccccn23)cc1		100 nM
CC1=NN(c2cccc(Cl)c2)C(=O)/C1=C\c1cn(-c2nc(N3CCCC3)nc(N3CCOCC3)n2)c2ccccc12		1000 nM
CC(=O)c1ccc(N=Nc2c(C(=O)O)cc(O)c(O)c2O)cc1		6110 nM
Cc1cccc2nc(-c3ccc(S(C)(=O)=O)cc3)c(Nc3ccc(F)cc3)n12		80 nM
CC(C)Cc1ccc(-c2nn(-c3ccc(S(C)(=O)=O)cc3)cc2/C=N\N=C2/NC(=O)CS2)cc1		756 nM
Cc1cccn2c(Nc3ccccc3)c(-c3ccc(S(C)(=O)=O)cc3)nc12		80 nM
CS(=O)(=O)c1ccc(-c2ncc(Cl)cc2-c2nc3ccccc3s2)cc1	absorbance	230 nM
COc1ccc(Nc2c(-c3ccc(S(C)(=O)=O)cc3)nc3ccccn23)cc1		390 nM
CS(=O)(=O)c1ccc(-n2cc(/C=N/N=c3\[nH]c(-c4ccc([N+](=O)[O-])cc4)cs3)c(-c3ccc([N+](=O)[O-])cc3)n2)cc1		15500 nM
Cc1ccn2c(Nc3ccc(Cl)cc3)c(-c3ccc(S(C)(=O)=O)cc3)nc2c1		80 nM
CC1=NN(c2cccc(Cl)c2)C(=O)/C1=C\c1cn(-c2nc(N3CCCCC3)nc(N3CCCCC3)n2)c2ccccc12		100 nM
Cc1ccc(Nc2c(-c3ccc(S(C)(=O)=O)cc3)nc3cc(C)ccn23)cc1		70 nM
CCn1c(-c2nc3ccc(C(=O)N4CCCC(N)C4)cc3n2C)cc2ccccc21 (centres unmarked)		> 100000 nM
